Experimental data published in ChEMBL document CHEMBL3621107, “Ring fusion strategy for synthesis and lead optimization of sulfur-substituted anthra[1,2-c][1,2,5]thiadiazole-6,11-dione derivatives as promising scaffold of antitumor agents” (Eur J Med Chem, 2015).

Key:
PC-3 = assay: Cytotoxicity against human PC3 cells after 48 hrs by SRB assay; assay type: functional, cell-based; settings: PC-3, 48 h
Procedure, shortened: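 Second-stage NCI-60 panel run by the NCI Developmental Therapeutics Program, covering nine tumour subpanels. Five concentrations were tested: 0.01, 0.1, 1, 10 and 100 μM. Percentage growth at each level was plotted against log10 drug concentration. GI50, TGI and LC50 were read from these dose-response curves. Subpanel MID values were divided into the full-panel MID to give selectivity ratios.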

DU-145 = assay: Cytotoxicity against human DU145 cells after 72 hrs by MTT assay; assay type: functional, cell-based; settings: DU-145, 72 h
Procedure, shortened: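 DU-145 cells grown in RPMI-1640 with 5% heat-inactivated fetal calf serum at 37 °C, 5% CO2. About 2×10^3 cells per well were seeded and incubated for 24 h. Compounds were dissolved in DMSO freshly and diluted into medium (vehicle 0.1% DMSO), then cells were exposed for 72 h. MTT was added for 3 h at 37 °C and absorbance read at 570 nm.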

[1] = Cytotoxicity against human SV-HUC1 cells assessed as survival rate after 72 hrs by MTT assay; assay type: cell-based; settings: sv-huc1, 72 h
Procedure, shortened: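 SV-HUC-1 cells grown in Ham's F-12K with 5% heat-inactivated fetal calf serum, 37 °C, 5% CO2. About 2×10^3 cells/well plated for 24 h, then a range of compound concentrations (DMSO stock diluted into medium; vehicle 0.1% DMSO) for 72 h. MTT added for 3 h at 37 °C; absorbance 570 nm.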

[2] = Cytotoxicity against human WPMY-1cells assessed as survival rate after 72 hrs by MTT assay; assay type: cell-based; settings: wpmy-1, 72 h
Procedure, shortened: (§1)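 About 2×10^3 cells/well preincubated 24 h at 37 °C, 5% CO2. Compound freshly dissolved in DMSO, diluted into complete medium and added at various concentrations (vehicle 0.1% DMSO) for 72 h. MTT added for 3 h at 37 °C, absorbance read at 570 nm, survival rate derived.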

[3] = Cytotoxicity against human RWPE1 cells assessed as survival rate after 72 hrs by MTT assay; assay type: cell-based, RWPE-1; settings: rwpe-1, 72 h; procedure, shortened: as §1

Compound	IC50 (PC-3) [µM]	IC50 (DU-145) [µM]	Activity [1]	Activity [2]	Activity [3]
CC(C)c1ccc(Sc2cc3c(c4nsnc24)C(=O)c2ccccc2C3=O)cc1	> 15	13.8	–	–	–
Cc1cccc(Sc2cc3c(c4nsnc24)C(=O)c2ccccc2C3=O)c1	> 15	> 15	–	–	–
Cc1ccc(Sc2cc3c(c4nsnc24)C(=O)c2ccccc2C3=O)cc1C	> 15	14.1	–	–	–
O=C1c2ccccc2C(=O)c2c1cc(SCCc1ccccc1)c1nsnc21	> 15	9.65	–	–	–
O=C1c2ccccc2C(=O)c2c1cc(Sc1ccc(F)cc1)c1nsnc21	6.7	11.1	–	–	–
COc1cccc2c1C(=O)c1c(O)c3c(c(O)c1C2=O)C[C@@](O)(C(=O)CO)C[C@@H]3O[C@H]1C[C@H](N)[C@H](O)[C@H](C)O1 [DOXORUBICIN]	–	–	Toxic	Toxic	Toxic
O=C1c2ccccc2C(=O)c2c1cc(SCc1ccccc1Cl)c1nsnc21	5.48	6.38	–	–	–
CCc1ccc(Sc2cc3c(c4nsnc24)C(=O)c2ccccc2C3=O)cc1	7.5	2.52	–	–	–
O=C1c2ccccc2C(=O)c2c1cc(Sc1ccc(Br)cc1)c1nsnc21	> 15	13.3	–	–	–
COc1ccccc1Sc1cc2c(c3nsnc13)C(=O)c1ccccc1C2=O	> 15	12.9	–	–	–
O=C1c2ccccc2C(=O)c2c1cc(Sc1cccc(Br)c1)c1nsnc21	12.4	10.7	–	–	–
CC(C)(C)c1ccc(Sc2cc3c(c4nsnc24)C(=O)c2ccccc2C3=O)cc1	> 15	8.38	–	–	–
O=C1c2ccccc2C(=O)c2c1cc(Sc1cccc(F)c1)c1nsnc21	8.82	12.7	–	–	–
CCc1ccccc1Sc1cc2c(c3nsnc13)C(=O)c1ccccc1C2=O	> 15	> 15	–	–	–
CC(C)(C)c1ccc(CSc2cc3c(c4nsnc24)C(=O)c2ccccc2C3=O)cc1	9.5	3.66	–	–	–
Cc1ccc(Sc2cc3c(c4nsnc24)C(=O)c2ccccc2C3=O)cc1	> 15	> 15	–	–	–
O=C1c2ccccc2C(=O)c2c1cc(Sc1cc(Cl)c(Cl)cc1Cl)c1nsnc21	> 15	> 15	–	–	–
CCCSc1cc2c(c3nsnc13)C(=O)c1ccccc1C2=O	5.39	2.55	–	–	–
CC(C)c1ccccc1Sc1cc2c(c3nsnc13)C(=O)c1ccccc1C2=O	> 15	14.6	–	–	–
O=C1c2ccccc2C(=O)c2c1cc(Sc1ccccc1Cl)c1nsnc21	> 15	> 15	–	–	–
O=C1c2ccccc2C(=O)c2c1cc(Sc1ccccc1F)c1nsnc21	> 15	7.64	–	–	–
Cc1ccc(C)c(Sc2cc3c(c4nsnc24)C(=O)c2ccccc2C3=O)c1	7.44	12	–	–	–
